This note sets out measurements from ChEMBL document CHEMBL2424622, “Development of amino-pyrimidine inhibitors of c-Jun N-terminal kinase (JNK): kinase profiling guided optimization of a 1,2,3-benzotriazole lead” (Bioorg Med Chem Lett, 2013).

Assay [1] concerns the target Dual specificity mitogen-activated protein kinase kinase 2 (Homo sapiens) (UniProt P36507). The assay can be described thus: Competitive binding affinity to MEK2 (unknown origin) at 10 uM in presence of ATP relative to control.
Assay [2] concerns the target Dual specificity mitogen-activated protein kinase kinase 1 (Homo sapiens) (UniProt Q02750). The assay can be described thus: Competitive binding affinity to MEK1 (unknown origin) at 10 uM in presence of ATP relative to control.
Assay [3] has as its system Receptor-type tyrosine-protein kinase FLT3 (Homo sapiens), P36888 [UNDEFINED MUTATION]. The assay can be described thus: Competitive binding affinity to FLT3 ITD mutant (unknown origin) at 10 uM in presence of ATP relative to control.
For assay [4], the system named is Fibroblast growth factor receptor 3 (Homo sapiens), P22607 [G697C]. The assay can be described thus: Competitive binding affinity to FGFR3 G697C mutant (unknown origin) at 10 uM in presence of ATP relative to control. The method, boiled down: (§1)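 In vitro ATP-site competition binding assay, part of profiling against a diverse panel of 128 kinases. Each compound was tested at a single concentration of 10 µM. Kinome selectivity was summarized as S15 selectivity scores.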
Fibroblast growth factor receptor 3 (Homo sapiens), P22607 [G697C], sequence (P22607 whole entry G697C): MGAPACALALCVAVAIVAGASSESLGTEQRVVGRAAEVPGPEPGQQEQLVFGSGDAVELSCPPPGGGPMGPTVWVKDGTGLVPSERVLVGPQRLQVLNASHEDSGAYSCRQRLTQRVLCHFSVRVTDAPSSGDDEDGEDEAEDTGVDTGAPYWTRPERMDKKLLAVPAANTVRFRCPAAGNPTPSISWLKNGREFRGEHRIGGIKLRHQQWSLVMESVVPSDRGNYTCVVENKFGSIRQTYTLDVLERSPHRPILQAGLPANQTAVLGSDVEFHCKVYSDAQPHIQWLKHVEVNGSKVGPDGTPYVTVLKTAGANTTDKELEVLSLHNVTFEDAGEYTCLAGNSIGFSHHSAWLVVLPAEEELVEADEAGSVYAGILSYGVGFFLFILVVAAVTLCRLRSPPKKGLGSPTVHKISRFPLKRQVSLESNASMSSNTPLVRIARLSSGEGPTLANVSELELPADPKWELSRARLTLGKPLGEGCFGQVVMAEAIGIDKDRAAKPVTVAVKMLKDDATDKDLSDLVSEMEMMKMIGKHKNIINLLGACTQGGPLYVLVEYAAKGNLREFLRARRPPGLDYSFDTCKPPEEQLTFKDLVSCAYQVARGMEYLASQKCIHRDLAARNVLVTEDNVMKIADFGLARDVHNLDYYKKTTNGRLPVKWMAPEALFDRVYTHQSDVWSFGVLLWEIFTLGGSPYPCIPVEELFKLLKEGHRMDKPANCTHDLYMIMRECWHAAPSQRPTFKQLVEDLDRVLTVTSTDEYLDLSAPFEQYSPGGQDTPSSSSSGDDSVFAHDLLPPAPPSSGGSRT

Assay [5] has as its target Mitogen-activated protein kinase 3 (Homo sapiens, UniProt P27361). Put plainly: Competitive binding affinity to ERK1 (unknown origin) at 10 uM in presence of ATP relative to control. An outline of the steps:
as §1

Assay [6] deals with Wee1-like protein kinase (Homo sapiens) (UniProt P30291). Put plainly: Competitive binding affinity to WEE1 (unknown origin) at 10 uM in presence of ATP relative to control.
Wee1-like protein kinase (Homo sapiens), sequence (P30291 whole entry, looked up, the tested form may be a part): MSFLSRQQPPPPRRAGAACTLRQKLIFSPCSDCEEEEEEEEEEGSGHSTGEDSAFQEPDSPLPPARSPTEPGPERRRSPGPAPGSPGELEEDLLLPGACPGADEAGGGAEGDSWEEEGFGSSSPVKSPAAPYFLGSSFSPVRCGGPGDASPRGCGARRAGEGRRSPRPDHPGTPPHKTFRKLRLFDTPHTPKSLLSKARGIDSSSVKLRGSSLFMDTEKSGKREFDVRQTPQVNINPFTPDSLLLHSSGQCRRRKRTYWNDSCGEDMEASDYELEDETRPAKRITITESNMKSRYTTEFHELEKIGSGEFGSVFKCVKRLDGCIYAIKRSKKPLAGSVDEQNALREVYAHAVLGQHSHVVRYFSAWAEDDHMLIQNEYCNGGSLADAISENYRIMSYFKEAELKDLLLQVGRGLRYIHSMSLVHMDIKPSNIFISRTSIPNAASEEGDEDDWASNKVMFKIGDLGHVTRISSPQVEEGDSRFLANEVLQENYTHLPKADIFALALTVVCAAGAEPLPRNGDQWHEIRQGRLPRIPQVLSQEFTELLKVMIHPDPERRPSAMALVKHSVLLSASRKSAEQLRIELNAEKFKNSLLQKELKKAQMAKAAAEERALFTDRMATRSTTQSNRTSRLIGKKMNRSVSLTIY
Assay [7] deals with Epithelial discoidin domain-containing receptor 1 (Homo sapiens) (UniProt Q08345). The assay can be described thus: Competitive binding affinity to DDR1 (unknown origin) at 10 uM in presence of ATP relative to control.
Epithelial discoidin domain-containing receptor 1 (Homo sapiens), sequence (Q08345 whole entry, the tested form may be a part, canonical isoform): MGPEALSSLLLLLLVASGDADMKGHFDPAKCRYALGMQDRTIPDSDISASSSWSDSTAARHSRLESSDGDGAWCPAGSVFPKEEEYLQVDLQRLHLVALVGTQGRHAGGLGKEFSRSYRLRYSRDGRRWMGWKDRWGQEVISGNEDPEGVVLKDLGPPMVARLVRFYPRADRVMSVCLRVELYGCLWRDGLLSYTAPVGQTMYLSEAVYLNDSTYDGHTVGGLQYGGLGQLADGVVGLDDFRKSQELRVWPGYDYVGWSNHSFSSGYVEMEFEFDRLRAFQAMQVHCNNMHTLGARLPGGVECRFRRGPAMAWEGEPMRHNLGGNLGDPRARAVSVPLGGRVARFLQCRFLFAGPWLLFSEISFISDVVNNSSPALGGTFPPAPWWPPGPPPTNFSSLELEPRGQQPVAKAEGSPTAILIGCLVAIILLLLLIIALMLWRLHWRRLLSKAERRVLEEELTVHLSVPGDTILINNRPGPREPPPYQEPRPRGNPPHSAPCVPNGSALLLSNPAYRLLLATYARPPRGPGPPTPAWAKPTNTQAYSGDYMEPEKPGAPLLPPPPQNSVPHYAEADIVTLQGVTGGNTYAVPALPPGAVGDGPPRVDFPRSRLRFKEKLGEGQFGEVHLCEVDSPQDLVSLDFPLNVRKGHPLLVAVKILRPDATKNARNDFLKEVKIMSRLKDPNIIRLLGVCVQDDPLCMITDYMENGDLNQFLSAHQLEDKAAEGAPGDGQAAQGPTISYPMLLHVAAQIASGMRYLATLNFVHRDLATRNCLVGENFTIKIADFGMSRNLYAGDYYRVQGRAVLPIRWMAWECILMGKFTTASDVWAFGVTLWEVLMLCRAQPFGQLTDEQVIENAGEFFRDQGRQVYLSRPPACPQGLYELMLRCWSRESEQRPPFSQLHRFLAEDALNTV
For assay [8], the target named is Casein kinase I isoform gamma-3 (Homo sapiens) (UniProt Q9Y6M4). Put plainly: Competitive binding affinity to CSNK1G3 (unknown origin) at 10 uM in presence of ATP relative to control.
Casein kinase I isoform gamma-3 (Homo sapiens), sequence (Q9Y6M4 whole entry, looked up, canonical isoform): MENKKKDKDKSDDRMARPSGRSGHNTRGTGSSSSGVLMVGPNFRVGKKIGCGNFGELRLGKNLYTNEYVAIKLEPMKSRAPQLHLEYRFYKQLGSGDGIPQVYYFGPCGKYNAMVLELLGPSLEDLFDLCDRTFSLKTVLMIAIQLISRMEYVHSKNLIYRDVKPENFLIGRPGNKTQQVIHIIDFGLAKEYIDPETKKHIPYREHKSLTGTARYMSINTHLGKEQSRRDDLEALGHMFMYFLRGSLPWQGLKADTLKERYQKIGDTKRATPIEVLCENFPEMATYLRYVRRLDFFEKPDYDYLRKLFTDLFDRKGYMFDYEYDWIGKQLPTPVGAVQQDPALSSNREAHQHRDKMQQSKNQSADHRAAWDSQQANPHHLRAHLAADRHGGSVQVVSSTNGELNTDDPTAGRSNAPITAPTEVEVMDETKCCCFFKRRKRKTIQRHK
In assay [9] the target is T1, Bone morphogenetic protein receptor type-2 (Homo sapiens) (UniProt Q13873).
T1 sequence (whole entry): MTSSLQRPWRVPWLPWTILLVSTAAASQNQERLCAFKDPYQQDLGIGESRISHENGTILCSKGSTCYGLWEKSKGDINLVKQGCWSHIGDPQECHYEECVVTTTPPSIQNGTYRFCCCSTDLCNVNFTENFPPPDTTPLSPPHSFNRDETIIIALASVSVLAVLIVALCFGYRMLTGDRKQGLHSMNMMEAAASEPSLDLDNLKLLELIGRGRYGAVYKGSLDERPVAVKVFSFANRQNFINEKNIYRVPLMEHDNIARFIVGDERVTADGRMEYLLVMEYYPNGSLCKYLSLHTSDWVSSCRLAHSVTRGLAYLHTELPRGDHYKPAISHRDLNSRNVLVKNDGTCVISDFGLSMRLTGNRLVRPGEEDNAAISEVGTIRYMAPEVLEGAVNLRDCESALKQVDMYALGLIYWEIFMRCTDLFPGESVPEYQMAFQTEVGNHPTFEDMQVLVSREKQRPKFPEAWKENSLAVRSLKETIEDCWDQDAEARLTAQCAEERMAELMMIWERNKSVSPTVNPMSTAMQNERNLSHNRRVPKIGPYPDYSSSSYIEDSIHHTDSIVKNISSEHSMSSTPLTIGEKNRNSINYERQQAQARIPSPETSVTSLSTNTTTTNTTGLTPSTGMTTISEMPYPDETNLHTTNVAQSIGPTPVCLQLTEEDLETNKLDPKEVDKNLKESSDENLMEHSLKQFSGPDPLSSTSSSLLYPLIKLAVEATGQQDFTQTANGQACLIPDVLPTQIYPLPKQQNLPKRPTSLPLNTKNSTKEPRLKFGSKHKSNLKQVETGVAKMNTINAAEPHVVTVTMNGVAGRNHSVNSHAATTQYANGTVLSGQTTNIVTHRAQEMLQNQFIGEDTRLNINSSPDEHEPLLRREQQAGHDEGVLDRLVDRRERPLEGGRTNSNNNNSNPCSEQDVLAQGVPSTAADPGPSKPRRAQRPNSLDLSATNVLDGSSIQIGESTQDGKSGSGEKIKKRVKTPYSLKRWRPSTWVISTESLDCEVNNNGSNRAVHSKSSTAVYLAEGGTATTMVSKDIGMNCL
Put plainly: Competitive binding affinity to BMPR2 (unknown origin) at 10 uM in presence of ATP relative to control.

For assay [10], the target named is Atypical kinase COQ8A, mitochondrial (Homo sapiens, UniProt Q8NI60). Put plainly: Competitive binding affinity to ADCK3 (unknown origin) at 10 uM in presence of ATP relative to control. The method, boiled down: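 In vitro ATP-site competition binding assay across a diverse panel of 128 kinases, with each compound tested at a single concentration. Kinase binding is expressed relative to control.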
Atypical kinase COQ8A, mitochondrial, sequence (Q8NI60 163-647 limits assumed): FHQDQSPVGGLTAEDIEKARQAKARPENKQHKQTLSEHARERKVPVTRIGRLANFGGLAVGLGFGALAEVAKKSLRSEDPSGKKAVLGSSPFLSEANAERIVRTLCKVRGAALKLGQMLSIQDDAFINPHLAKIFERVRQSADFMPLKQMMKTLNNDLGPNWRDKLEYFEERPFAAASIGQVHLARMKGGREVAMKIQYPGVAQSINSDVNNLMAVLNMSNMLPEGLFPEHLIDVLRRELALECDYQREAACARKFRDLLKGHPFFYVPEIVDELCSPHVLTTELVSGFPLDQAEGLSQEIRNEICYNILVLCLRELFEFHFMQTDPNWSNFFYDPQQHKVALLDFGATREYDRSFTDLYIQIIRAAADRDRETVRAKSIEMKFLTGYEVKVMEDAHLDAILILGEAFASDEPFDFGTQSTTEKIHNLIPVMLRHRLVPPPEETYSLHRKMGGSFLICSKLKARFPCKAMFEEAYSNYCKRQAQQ

Assay [11] concerns the target Protein kinase C theta type (Homo sapiens) (UniProt Q04759). Put plainly: Competitive binding affinity to PRKCQ (unknown origin) at 10 uM in presence of ATP relative to control.
Assay [12] addresses Phosphatidylinositol 4,5-bisphosphate 3-kinase catalytic subunit alpha isoform (Homo sapiens) (UniProt P42336). Put plainly: Competitive binding affinity to PIK3CA (unknown origin) at 10 uM in presence of ATP relative to control.
Assay [13] has as its target Cyclin-dependent kinase 2/cyclin E1 (Homo sapiens, UniProt P24941). The assay can be described thus: Inhibition of human recombinant CDK2/GST-tagged cyclin E expressed in baculovirus infected insect cells assessed as inhibition of 6XHis-tagged retinoblastoma protein (386 to 928) phosphorylation after 30 mins by scintillation counting analysis in presence of [gamma-33P]-ATP. The method, boiled down:
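CDK2 activity was measured as phosphorylation of a 6-histidine-tagged truncated retinoblastoma protein (amino acids 386–928) using [γ-33P]ATP.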

Assay [14] concerns the target T2, Serine/threonine-protein kinase 4 (Homo sapiens) (UniProt Q13043).
T2 sequence (whole entry): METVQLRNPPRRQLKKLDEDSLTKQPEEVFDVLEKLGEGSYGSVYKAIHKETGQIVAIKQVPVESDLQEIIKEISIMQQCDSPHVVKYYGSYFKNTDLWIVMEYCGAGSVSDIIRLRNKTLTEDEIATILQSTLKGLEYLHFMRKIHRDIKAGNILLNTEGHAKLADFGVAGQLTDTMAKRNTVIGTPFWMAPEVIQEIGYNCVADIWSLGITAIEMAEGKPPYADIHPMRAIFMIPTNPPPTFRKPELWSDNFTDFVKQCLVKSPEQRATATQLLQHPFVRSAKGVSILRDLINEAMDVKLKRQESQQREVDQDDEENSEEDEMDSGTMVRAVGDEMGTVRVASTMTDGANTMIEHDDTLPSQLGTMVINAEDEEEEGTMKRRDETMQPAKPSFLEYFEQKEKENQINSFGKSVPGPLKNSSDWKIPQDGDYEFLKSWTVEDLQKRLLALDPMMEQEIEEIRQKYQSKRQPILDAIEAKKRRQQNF
Put plainly: Competitive binding affinity to STK4 (unknown origin) at 10 uM in presence of ATP relative to control.

Dual specificity mitogen-activated protein kinase kinase 2 (Homo sapiens), sequence (P36507 whole entry): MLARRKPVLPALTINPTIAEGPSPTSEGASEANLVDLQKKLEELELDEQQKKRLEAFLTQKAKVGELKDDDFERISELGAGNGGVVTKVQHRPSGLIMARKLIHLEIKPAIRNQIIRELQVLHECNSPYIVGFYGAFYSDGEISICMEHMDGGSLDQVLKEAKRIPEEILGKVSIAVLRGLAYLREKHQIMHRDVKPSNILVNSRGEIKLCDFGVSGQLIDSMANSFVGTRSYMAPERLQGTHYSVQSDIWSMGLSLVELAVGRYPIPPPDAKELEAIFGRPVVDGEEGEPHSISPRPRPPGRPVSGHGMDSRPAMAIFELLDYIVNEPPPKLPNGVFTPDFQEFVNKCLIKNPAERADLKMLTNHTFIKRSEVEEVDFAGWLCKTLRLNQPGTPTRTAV
Mitogen-activated protein kinase 3, sequence (P27361 whole entry): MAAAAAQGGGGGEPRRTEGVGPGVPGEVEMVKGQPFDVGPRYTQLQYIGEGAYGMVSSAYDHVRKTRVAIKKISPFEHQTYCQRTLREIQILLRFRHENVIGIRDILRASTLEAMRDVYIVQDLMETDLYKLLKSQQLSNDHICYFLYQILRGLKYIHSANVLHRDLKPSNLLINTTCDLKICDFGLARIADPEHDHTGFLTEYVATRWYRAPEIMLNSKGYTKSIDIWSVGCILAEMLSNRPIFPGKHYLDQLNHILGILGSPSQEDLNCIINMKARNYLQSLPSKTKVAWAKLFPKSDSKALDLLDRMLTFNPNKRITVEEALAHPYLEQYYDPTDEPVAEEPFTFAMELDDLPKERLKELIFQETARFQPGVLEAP
Dual specificity mitogen-activated protein kinase kinase 1 (Homo sapiens), sequence (Q02750 whole entry): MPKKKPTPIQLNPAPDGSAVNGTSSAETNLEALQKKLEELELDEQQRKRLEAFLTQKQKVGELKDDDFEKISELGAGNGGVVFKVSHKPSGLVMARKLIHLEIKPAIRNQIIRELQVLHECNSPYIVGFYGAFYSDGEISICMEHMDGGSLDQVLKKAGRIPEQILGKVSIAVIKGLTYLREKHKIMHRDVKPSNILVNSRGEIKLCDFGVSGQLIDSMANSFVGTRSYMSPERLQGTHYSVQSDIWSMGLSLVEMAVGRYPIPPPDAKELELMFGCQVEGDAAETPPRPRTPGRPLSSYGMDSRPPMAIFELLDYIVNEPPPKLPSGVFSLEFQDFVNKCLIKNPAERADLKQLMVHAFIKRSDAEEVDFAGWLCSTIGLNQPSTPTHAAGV

Turning to `O[C@H]1CC[C@H](Nc2nccc(-n3ccc4ccccc43)n2)CC1`, the inhibition in [1], in assay [2], in assay [3], in assay [4], in assay [5] and in assay [6] was < 50% in each case. In addition, the inhibition is < 50% in assay [7]; < 50% in assay [8]; < 50% in assay [9]; 80% in [10]; < 50% in [11]; < 50% in assay [12].
Regarding `O[C@H]1CC[C@H](Nc2nccc(-n3nnc4ccccc43)n2)CC1`, the inhibition was < 50% in assay [1]; < 50% in assay [2]; 98% in assay [3]; < 50% in assay [4]; < 50% in assay [5]; < 50% in assay [6]. Besides, the inhibition in assay [7] was < 50%; in [8], 96%; in assay [9], 85%; in assay [10], 92%; in assay [11] it was < 50%; in assay [12], 84%. In addition, the IC50 in [13] was 430 nM.
Take `CS(=O)(=O)CCCOc1cccc2c1ccn2-c1ccnc(N[C@H]2CC[C@H](C(=O)N3CCC(O)CC3)CC2)n1`: the inhibition in assay [5] and in assay [10] was > 85% in each case.
In the case of `O=C([C@H]1CC[C@H](Nc2nccc(-n3nnc4ccccc43)n2)CC1)N1CCOCC1`, the inhibition in [14] was < 50%. Besides, in [13], the IC50 turned out to be 2000 nM.
In the case of `O[C@H]1CC[C@H](Nc2nccc(-n3ncc4ccccc43)n2)CC1`, the inhibition in assay [1] was < 50%; in [2], < 50%; in [3] it was 100%; in assay [4] it was < 50%; in [5] it was < 50%; in assay [6], < 50%. Moreover, the inhibition in assay [7] was < 50%; in assay [8], < 50%; in assay [9], < 50%; in assay [10] it was 89%; in assay [11], < 50%; in assay [12] it was 78%.
With `O[C@H]1CC[C@H](Nc2nccc(-c3n[nH]c4ccccc34)n2)CC1`, the inhibition in assay [3] is 100%; in assay [4] it was < 50%; in [5] it was 80%; in assay [10] it was 79%; in assay [14] it was < 50%.
For `N[C@H]1CC[C@H](Nc2nccc(-n3nnc4ccccc43)n2)CC1`, in assay [14], the inhibition is < 50%. Further, the IC50 in [13] was 360 nM.
